ChEMBL document CHEMBL1139389, “Discovery of the Poly(ADP-ribose) polymerase (PARP) inhibitor 2-[(R)-2-methylpyrrolidin-2-yl]-1H-benzimidazole-4-carboxamide (ABT-888) for the treatment of cancer” (J Med Chem, 2009)

Key:
[1] = system: MX1; assay: Potentiation of cyclophosphamide-induced cytotoxicity against human MX1 cells xenografted in SCID mouse assessed as growth inhibition at 12.5 mg/kg/day, sc osmotic minipump after 48 days relative to cyclophosphamide monotherapy; assay type: functional; conditions: route subcutaneous
Outline: (§1)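 Female SCID mice bearing sc MX-1 brei (0.2 cc of 1:10, day 0), size-matched on day 15, 10 per group. Inhibitor 5, 12.5 or 25 mg/kg/day by sc osmotic minipump for 14 days from day 18; cyclophosphamide 12.5 mg/kg ip on days 20, 24 and 28. Volumes from caliper L×W²/2; TGI versus cyclophosphamide alone.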

[2] = biological target: T1, Cytochrome P450 2A6 (Homo sapiens, UniProt P11509); assay: Inhibition of CYP2A6 in human liver microsomes; assay type: ADME, Microsome
T1 sequence (P11509 whole entry): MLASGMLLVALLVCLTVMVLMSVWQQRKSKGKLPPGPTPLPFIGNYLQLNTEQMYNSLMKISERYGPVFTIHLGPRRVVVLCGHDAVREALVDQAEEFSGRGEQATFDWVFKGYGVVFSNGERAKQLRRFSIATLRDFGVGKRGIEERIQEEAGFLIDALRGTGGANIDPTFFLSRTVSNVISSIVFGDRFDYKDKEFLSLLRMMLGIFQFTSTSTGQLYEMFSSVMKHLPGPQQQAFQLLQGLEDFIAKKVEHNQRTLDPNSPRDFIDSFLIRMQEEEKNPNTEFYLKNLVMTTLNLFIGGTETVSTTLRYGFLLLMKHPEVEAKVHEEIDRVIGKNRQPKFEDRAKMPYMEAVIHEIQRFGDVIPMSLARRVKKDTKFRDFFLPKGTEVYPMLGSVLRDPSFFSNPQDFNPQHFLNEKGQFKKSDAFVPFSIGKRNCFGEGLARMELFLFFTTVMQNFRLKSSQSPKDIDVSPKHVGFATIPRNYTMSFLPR

[3] = biological target: Cytochrome P450 2C19 (Homo sapiens, UniProt P33261); assay: Inhibition of CYP2C19 in human liver microsomes; assay type: ADME, Microsome
Chain of Cytochrome P450 2C19 (P33261 whole entry): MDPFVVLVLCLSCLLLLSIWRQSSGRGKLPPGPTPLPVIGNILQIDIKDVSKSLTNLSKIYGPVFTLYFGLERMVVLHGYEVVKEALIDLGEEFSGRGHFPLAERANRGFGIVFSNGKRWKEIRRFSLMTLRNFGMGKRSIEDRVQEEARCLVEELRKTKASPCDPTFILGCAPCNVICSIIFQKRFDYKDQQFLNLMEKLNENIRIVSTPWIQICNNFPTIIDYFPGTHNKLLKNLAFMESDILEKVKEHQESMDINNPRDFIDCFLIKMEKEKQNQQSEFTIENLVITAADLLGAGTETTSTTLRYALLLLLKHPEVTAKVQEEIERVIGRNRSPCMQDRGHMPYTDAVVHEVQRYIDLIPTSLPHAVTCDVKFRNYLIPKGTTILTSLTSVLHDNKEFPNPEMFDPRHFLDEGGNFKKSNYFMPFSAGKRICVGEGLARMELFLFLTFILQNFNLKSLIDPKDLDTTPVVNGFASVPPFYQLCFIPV

[4] = system: MX1; assay: Potentiation of carboplatin-induced cytotoxicity against human MX1 cells xenografted in SCID mouse assessed as growth inhibition at 1 mg/kg/day, sc osmotic minipump after 42 days relative to carboplatin monotherapy; assay type: functional; conditions: route subcutaneous
Outline: (§2)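 MX-1 xenograft: 0.2 cc of 1:10 tumor brei injected sc into the flank of female SCID mice on day 0; size-matched on day 15, 10 mice/group. Inhibitor 1–50 mg/kg/day by sc osmotic minipump for 14 days from day 18; carboplatin 10 mg/kg ip on days 20, 24 and 28. Caliper volumes as L×W²/2; TGI relative to carboplatin alone.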

[5] = Oral bioavailability in CD1 mouse at 10 mg/kg; assay type: ADME, organism-based; conditions: in vivo
Outline: (§3)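 Mouse PK: oral dose 10 mg/kg in 2.5% EtOH, 1 drop Tween-80, 25% PEG400 in PBS; iv dose 3 mg/kg in 2.5% EtOH, 5% DMSO, 1 drop Tween-80, 25% PEG400 in PBS. Oral bioavailability, iv half-life, oral AUC and Cmax derived from plasma profiles.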

[6] = AUC in Beagle dog at 2.5 mg/kg, po; assay type: ADME, organism-based, Canis lupus familiaris; design: dose 2.5 mg/kg, route oral; conditions: plasma
[7] = system: MX1; assay: Potentiation of cyclophosphamide-induced cytotoxicity against human MX1 cells xenografted in SCID mouse assessed as growth inhibition at 25 mg/kg/day, sc osmotic minipump after 48 days relative to cyclophosphamide monotherapy; assay type: functional; conditions: route subcutaneous; outline: as §1
[8] = Volume of distribution at steady state in cynomolgus monkey at 2.5 mg/kg; assay type: ADME, organism-based, Macaca fascicularis; design: dose 2.5 mg/kg; conditions: in vivo, read-out: Vdss
[9] = AUC in Sprague-Dawley rat at 5 mg/kg, po; assay type: ADME, organism-based; design: dose 5 mg/kg, route oral; conditions: plasma
[10] = Half life in Sprague-Dawley rat at 5 mg/kg, iv; assay type: ADME, organism-based; design: dose 5 mg/kg, route intravenous; conditions: in vivo
[11] = AUC in cynomolgus monkey at 2.5 mg/kg, po; assay type: ADME, organism-based, Macaca fascicularis; design: dose 2.5 mg/kg, route oral; conditions: plasma
[12] = Protein binding in Beagle dog plasma at 5 uM; assay type: ADME, cell-free, Canis lupus familiaris; conditions: read-out: PPB (converted)
[13] = Clearance in Sprague-Dawley rat at 5 mg/kg; assay type: ADME, organism-based; design: dose 5 mg/kg; conditions: in vivo
[14] = biological target: Cytochrome P450 2C9 (Homo sapiens, UniProt P11712); assay: Inhibition of CYP2C9 in human liver microsomes; assay type: ADME, Microsome
Chain of Cytochrome P450 2C9 (P11712 whole entry): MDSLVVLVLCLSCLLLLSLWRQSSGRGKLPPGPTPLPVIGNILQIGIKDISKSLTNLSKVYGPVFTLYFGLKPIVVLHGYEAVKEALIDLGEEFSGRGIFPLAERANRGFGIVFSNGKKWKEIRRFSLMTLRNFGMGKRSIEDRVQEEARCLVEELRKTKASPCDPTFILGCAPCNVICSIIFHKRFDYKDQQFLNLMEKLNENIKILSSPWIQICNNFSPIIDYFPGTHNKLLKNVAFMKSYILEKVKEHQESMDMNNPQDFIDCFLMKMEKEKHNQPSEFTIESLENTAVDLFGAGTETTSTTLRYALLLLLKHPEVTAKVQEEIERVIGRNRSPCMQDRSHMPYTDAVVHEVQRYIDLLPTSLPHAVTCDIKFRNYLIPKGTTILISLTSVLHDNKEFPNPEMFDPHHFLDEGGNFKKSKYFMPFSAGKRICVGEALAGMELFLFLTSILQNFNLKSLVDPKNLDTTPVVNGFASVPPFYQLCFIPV

[15] = Protein binding in cynomolgus monkey plasma at 5 uM; assay type: ADME, cell-free, Macaca fascicularis; conditions: read-out: PPB (converted)
[16] = system: B16-F10; assay: Potentiation of temozolomide-induced cytotoxicity against mouse B16F10 cells xenografted in C57BL/6 mouse assessed as growth inhibition at 1 mg/kg/day, po after 17 days relative to temozolomide monotherapy; assay type: functional
Outline: (§4)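 B16F10 syngeneic model: 6×10^4 cells in 50% matrigel injected sc into the flank of 6–8 week old female C57BL/6 mice (20 g), allocated to groups by injection order. Inhibitor given po bid days 6–11 at 1, 5 or 12.5 mg/kg/day; temozolomide 50 mg/kg/day po qd days 6–11. Tumor volume by caliper as L×W²/2; TGI versus temozolomide alone.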

[17] = system: MX1; assay: Potentiation of carboplatin-induced cytotoxicity against human MX1 cells xenografted in SCID mouse assessed as growth inhibition at 25 mg/kg/day, sc osmotic minipump after 42 days relative to carboplatin monotherapy; assay type: functional; conditions: route subcutaneous; outline: as §2
[18] = system: B16-F10; assay: Antitumor activity against mouse B16F10 cells xenografted in C57BL/6 mouse assessed as growth inhibition at 12.5 mg/kg/day, po after 14 days relative to control; assay type: functional
[19] = Half life in Beagle dog at 2.5 mg/kg, iv; assay type: ADME, organism-based, Canis lupus familiaris; design: dose 2.5 mg/kg, route intravenous; conditions: in vivo
[20] = system: MX1; assay: Potentiation of carboplatin-induced cytotoxicity against human MX1 cells xenografted in SCID mouse assessed as growth inhibition at 5 mg/kg/day, sc osmotic minipump after 42 days relative to carboplatin monotherapy; assay type: functional; conditions: route subcutaneous; outline: as §2
[21] = Cmax in CD1 mouse at 10 mg/kg, po; assay type: ADME, organism-based; design: dose 10 mg/kg, route oral; conditions: in vivo; outline: as §3
[22] = system: B16-F10; assay: Potentiation of temozolomide-induced cytotoxicity against mouse B16F10 cells xenografted in C57BL/6 mouse assessed as growth inhibition at 12.5 mg/kg/day, po after 17 days relative to temozolomide monotherapy; assay type: functional; outline: as §4
[23] = Protein binding in Sprague-Dawley rat plasma at 5 uM; assay type: ADME, cell-free; conditions: read-out: PPB (converted)
[24] = Clearance in cynomolgus monkey at 2.5 mg/kg; assay type: ADME, organism-based, Macaca fascicularis; design: dose 2.5 mg/kg; conditions: in vivo
[25] = Cmax in Sprague-Dawley rat at 5 mg/kg, po; assay type: ADME, organism-based; design: dose 5 mg/kg, route oral; conditions: in vivo

Activity [2]: Not Active
Activity [3]: Not Active
bioavailability [5]: 92%
AUC [6]: 3200 ng·h/mL
Vd [8]: 3.1 L/kg
AUC [9]: 1500 ng·h/mL
half-life [10]: 1.2 h
AUC [11]: 1300 ng·h/mL
fraction unbound at 5 µM [12]: 0.59
clearance [13]: 33.3 mL/min/kg
Activity [14]: Not Active
fraction unbound at 5 µM [15]: 0.59
half-life [19]: 2.7 h
Cmax [21]: 1600 ng/mL
fraction unbound at 5 µM [23]: 0.59
clearance [24]: 18.3 mL/min/kg
Cmax [25]: 500 ng/mL
SMILES: C[C@]1(c2nc3c(C(N)=O)cccc3[nH]2)CCCN1 [VELIPARIB]
TGI [1]: 33%
TGI [4]: 21%
TGI [7]: 61%
TGI [16]: 43%
TGI [17]: 78%
TGI [18]: 28%
TGI [20]: 17%
TGI [22]: 64%
